Assay results reported in ChEMBL document CHEMBL1134844 (J Med Chem, 2001).

Tests used:
[1] = target: 5-hydroxytryptamine receptor 1B (Homo sapiens, UniProt P28222); test: Binding affinity in CHO-K1 cells transfected with human recombinant 5-hydroxytryptamine 1B receptor; assay type: cell-based
[2] = target: 5-hydroxytryptamine receptor 1D (Homo sapiens, UniProt P28221); test: Binding affinity in CHO-K1 cells transfected with human 5-hydroxytryptamine 1D receptor; assay type: cell-based
In short: (§1)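 Competition binding on CHO-K1 cells stably transfected with human recombinant 5HT1D, 5HT1F or 5HT1A receptors; reported as pIC50, means of duplicates.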

Oryctolagus cuniculus [3] = organism: Oryctolagus cuniculus; test: (§2) Relative binding affinity in rabbit saphenous vein functional assay compared to 5-HT; conditions: read-out: pA2 (converted)
Oryctolagus cuniculus [4] = organism: Oryctolagus cuniculus; test: as §2
Cavia porcellus [5] = organism: Cavia porcellus; test: Ability to inhibit [125I]- albumin extravasation into dura following electrical stimulation of trigeminal ganglion of Guinea pig; assay type: functional
In short: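 Pentobarbitone-anaesthetised (50 mg/kg ip), ventilated guinea pigs kept at 37 °C; single jugular iv bolus of 0.01, 0.03 or 0.1 µg/kg or saline vehicle. 5 min later, [125I]BSA 50 µCi/kg iv. After another 5 min, one trigeminal ganglion was stimulated for 5 min (5 pulses/s, 5 ms, 1.2 mA). Dura gamma-counted as cpm/mg wet weight; stimulated/unstimulated ratio, mean ± SEM; vehicle controls run daily.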

Oryctolagus cuniculus [6] = organism: Oryctolagus cuniculus; test: Binding affinity towards rabbit saphenous vein value in parenthesis represents intrinsic activity for RbSv;(1 for 5-HT); assay type: functional
[7] = Oral bioavailability in human; assay type: ADME, organism-based; conditions: in vivo
Oryctolagus cuniculus [8] = organism: Oryctolagus cuniculus; conditions: Saphenous vein
[9] = target: T1, 5-hydroxytryptamine receptor 1A (Homo sapiens, UniProt P08908); test: binding affinity towards human recombinant 5-hydroxytryptamine 1A receptor; in short: as §1
T1 sequence (P08908 whole entry): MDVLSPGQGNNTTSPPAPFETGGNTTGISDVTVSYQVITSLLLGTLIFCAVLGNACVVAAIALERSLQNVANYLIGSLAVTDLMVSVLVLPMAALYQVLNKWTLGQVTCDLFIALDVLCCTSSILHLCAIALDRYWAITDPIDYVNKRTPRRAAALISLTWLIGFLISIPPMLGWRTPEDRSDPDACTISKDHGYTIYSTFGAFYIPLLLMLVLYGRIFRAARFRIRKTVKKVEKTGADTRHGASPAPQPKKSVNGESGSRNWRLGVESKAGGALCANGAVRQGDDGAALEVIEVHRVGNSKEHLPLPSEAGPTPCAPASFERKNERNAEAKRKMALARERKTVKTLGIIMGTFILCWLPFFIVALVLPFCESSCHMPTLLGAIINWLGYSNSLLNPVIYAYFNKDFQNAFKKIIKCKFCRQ

[10] = target: T2, 5-hydroxytryptamine receptor 1F (Homo sapiens, UniProt P30939); test: Binding affinity towards human recombinant 5-hydroxytryptamine 1F receptor; in short: as §1
T2 sequence (P30939 whole entry): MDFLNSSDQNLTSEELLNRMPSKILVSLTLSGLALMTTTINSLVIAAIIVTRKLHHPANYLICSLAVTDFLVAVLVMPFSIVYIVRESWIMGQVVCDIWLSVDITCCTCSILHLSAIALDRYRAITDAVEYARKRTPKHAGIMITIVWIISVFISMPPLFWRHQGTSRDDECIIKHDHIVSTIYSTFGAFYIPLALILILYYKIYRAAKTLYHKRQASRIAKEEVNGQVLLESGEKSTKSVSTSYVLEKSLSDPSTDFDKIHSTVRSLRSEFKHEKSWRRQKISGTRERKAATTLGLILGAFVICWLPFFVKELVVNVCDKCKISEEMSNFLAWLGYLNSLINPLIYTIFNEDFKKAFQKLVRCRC

[11] = Volume distribution in rat; assay type: ADME, organism-based; conditions: in vivo
[12] = Plasma clearance in rat; assay type: ADME, organism-based
[13] = Oral bioavailability in rat; assay type: ADME, organism-based; conditions: in vivo
[14] = Beta phase half life was determined in rat; assay type: ADME, organism-based; conditions: in vivo
Cavia porcellus [15] = organism: Cavia porcellus; test: Ability to inhibit [125I]- albumin extravasation into dura following electrical stimulation of trigeminal ganglion; assay type: functional
In short: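 Anesthetized guinea pigs (pentobarbitone 50 mg/kg ip, 37 °C, ventilated) got a single iv jugular bolus (0.01, 0.03 or 0.1 µg/kg; vehicle 0.9% saline). 5 min later 50 µCi/kg [125I]BSA iv; after another 5 min, unilateral trigeminal ganglion stimulation for 5 min (5 pulses/s, 5 ms, 1.2 mA). Dural cpm/mg wet weight was expressed as stimulated/unstimulated ratio, mean ± SEM.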

Sequence of 5-hydroxytryptamine receptor 1D (P28221 whole entry): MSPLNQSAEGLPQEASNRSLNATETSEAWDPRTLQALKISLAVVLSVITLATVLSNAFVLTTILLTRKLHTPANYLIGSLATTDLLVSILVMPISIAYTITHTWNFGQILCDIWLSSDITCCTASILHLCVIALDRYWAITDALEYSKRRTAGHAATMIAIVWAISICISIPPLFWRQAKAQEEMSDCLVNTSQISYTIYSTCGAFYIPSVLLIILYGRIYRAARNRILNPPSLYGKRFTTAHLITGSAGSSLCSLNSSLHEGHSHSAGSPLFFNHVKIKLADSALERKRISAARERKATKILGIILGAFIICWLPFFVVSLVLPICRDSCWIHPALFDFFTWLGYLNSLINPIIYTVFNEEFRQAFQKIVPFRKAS
Sequence of 5-hydroxytryptamine receptor 1B (P28222 whole entry): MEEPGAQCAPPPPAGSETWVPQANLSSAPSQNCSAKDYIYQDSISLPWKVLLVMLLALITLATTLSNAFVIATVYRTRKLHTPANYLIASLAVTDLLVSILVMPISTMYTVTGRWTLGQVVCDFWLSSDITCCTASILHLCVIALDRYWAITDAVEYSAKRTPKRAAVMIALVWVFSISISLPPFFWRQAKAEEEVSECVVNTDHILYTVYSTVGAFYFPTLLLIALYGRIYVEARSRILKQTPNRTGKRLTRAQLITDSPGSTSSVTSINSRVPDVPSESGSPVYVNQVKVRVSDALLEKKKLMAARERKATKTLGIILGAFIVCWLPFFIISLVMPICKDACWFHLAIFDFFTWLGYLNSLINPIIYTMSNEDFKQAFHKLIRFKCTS

Row | SMILES | IC50 [1] [nM] | IC50 [2] [nM] | Kb (Oryctolagus cuniculus [3]) [nM] | pA50 (Oryctolagus cuniculus [4]) | other results
1 | Cc1noc(-c2ccc3[nH]cc([C@H]4C[C@H](N(C)C)C4)c3c2)n1 | 832 | 562 | 955 | – | –
2 | CN(C)[C@H]1C[C@H](c2c[nH]c3ccc(CC(N)=O)cc32)C1 | 1350 | 724 | 16600 | – | –
3 | CN(C)[C@H]1C[C@H](c2c[nH]c3ccc(CCN4C(=O)CNC4=O)cc32)C1 | – | – | 1910 | – | –
4 | CN1C(=O)OCC1Cc1ccc2[nH]cc([C@H]3C[C@H](N(C)C)C3)c2c1 (stereo in doubt; 34) [listing 1 of 2 here] | – | – | – | 4.85 | –
5 | N[C@H]1C[C@H](c2c[nH]c3ccc(CC4COC(=O)N4)cc32)C1 (stereo in doubt; 23) [listing 1 of 2 here] | – | – | – | 6.42 | –
6 | N[C@H]1C[C@H](c2c[nH]c3ccc(CC4COC(=O)N4)cc32)C1 (stereo in doubt; 23) [listing 2 of 2 here] | 18.2 | 3.63 | – | – | –
7 | CN(C)[C@H]1C[C@H](Cc2c[nH]c3ccc(C[C@H]4COC(=O)N4)cc23)C1 | 141 | 28.8 | 1860 | – | –
8 | CN(C)[C@H]1C[C@H](c2c[nH]c3ccc(CC4COC(=O)N4)cc32)C1 (stereo in doubt; 31) [listing 1 of 2 here] | – | – | – | 4.95 | –
9 | CN(C)[C@H]1C[C@H](c2c[nH]c3ccc(CC(=O)NCc4ccccc4)cc32)C1 | 263 | 339 | 3890 | – | –
10 | CNS(=O)(=O)Cc1ccc2[nH]cc(C[C@H]3CCCN3C)c2c1 | 14.5 | 7.24 | – | – | ED50 (Cavia porcellus [5]): 0.0001 mg/kg; pA50 (Oryctolagus cuniculus [6]): 6.33
11 | CN(C)[C@H]1C[C@H](c2c[nH]c3ccc(Oc4ccccc4)cc32)C1 | 97.7 | 64.6 | 240 | – | –
12 | CN[C@H]1C[C@H](c2c[nH]c3ccc(CC4COC(=O)N4)cc32)C1 (stereo partly specified) | 32.4 | 7.08 | – | 6.18 | –
13 | CN(C)[C@H]1C[C@H](c2c[nH]c3ccc(CC4COC(=O)N4)cc32)C1 (stereo in doubt; 35) [listing 1 of 2 here] | – | – | – | 5.15 | –
14 | CN1C(=O)OCC1Cc1ccc2[nH]cc([C@H]3C[C@H](N(C)C)C3)c2c1 (stereo in doubt; 30) [listing 2 of 2 here] | – | – | – | 5.21 | –
15 | CNS(=O)(=O)Cc1ccc2[nH]cc(CCN(C)C)c2c1 | – | – | – | – | bioavailability [7]: 14%; ED50 (Cavia porcellus [5]): 0.01 mg/kg; pA50 (Oryctolagus cuniculus [8]): 6.6
16 | CN(C)[C@H]1C[C@H](c2c[nH]c3ccc(C(N)=O)cc32)C1 | 44.7 | 14.8 | – | 6.25 | –
17 | N[C@H]1C[C@H](c2c[nH]c3ccc(Oc4ccccc4)cc32)C1 | 9.55 | 14.5 | – | < 6.5 | –
18 | CN(C)CCc1c[nH]c2ccc(C[C@H]3COC(=O)N3)cc12 [ZOLMITRIPTAN] | 6.17 | 2.82 | – | 6.8 | bioavailability [7]: 40%; ED50 (Cavia porcellus [5]): ~0.012 mg/kg
19 | CN(C)[C@H]1C[C@H](c2c[nH]c3ccc(CC4COC(=O)N4)cc32)C1 (stereo in doubt; 1) [listing 2 of 2 here] | – | – | – | 5.72 | –
20 | CN(C)[C@H]1C[C@H](c2c[nH]c3ccc(C(=O)NCc4ccccc4)cc32)C1 | 316 | 141 | 1260 | – | –
21 | N[C@H]1C[C@H](c2c[nH]c3ccc(CC4COC(=O)N4)cc32)C1 (stereo in doubt; 24) | – | – | – | 5.8 | –
22 | CNS(=O)(=O)Cc1ccc2[nH]cc([C@H]3C[C@H](N(C)C)C3)c2c1 | 275 | 191 | – | 5.25 | –

The next lines start with results.

Row | IC50 [1] [nM] | IC50 [2] [nM] | SMILES | Kb (Oryctolagus cuniculus [3]) [nM] | pA50 (Oryctolagus cuniculus [4]) | other results
23 | 3800 | 3090 | CN(C)[C@H]1C[C@H](c2c[nH]c3ccc(CN4C(=O)NC(C)(C)C4=O)cc32)C1 | 589 | – | –
24 | 1200 | 1480 | CN(C)[C@H]1C[C@H](c2c[nH]c3ccc(CCN4C(=O)NC(C)(C)C4=O)cc32)C1 | 891 | – | –
25 | 97.7 | 57.5 | CN1C(=O)OCC1Cc1ccc2[nH]cc([C@H]3C[C@H](N(C)C)C3)c2c1 (stereo in doubt; 34) [listing 2 of 2 here] | – | – | –
26 | 204 | 100 | CN1C(=O)OCC1Cc1ccc2[nH]cc([C@H]3C[C@H](N(C)C)C3)c2c1 (stereo in doubt; 30) [listing 1 of 2 here] | – | – | –
27 | 3890 | 2040 | Cc1nc(Cc2ccc3[nH]cc([C@H]4C[C@H](N(C)C)C4)c3c2)n[nH]1 | 6610 | – | –
28 | 562 | 170 | CN(C)[C@H]1C[C@H](c2c[nH]c3ccc(CC4COC(=O)N4)cc32)C1 (stereo in doubt; 31) [listing 2 of 2 here] | – | – | –
29 | 1510 | 933 | Cc1noc(Cc2ccc3[nH]cc([C@H]4C[C@H](N(C)C)C4)c3c2)n1 | 7590 | – | –
30 | 112 | 15.8 | CN(C)[C@H]1C[C@H](c2c[nH]c3ccc(CC4COC(=O)N4)cc32)C1 (stereo in doubt; 1) [listing 1 of 2 here] | – | – | IC50 [9]: 3.55 µM; IC50 [10]: 363 nM; Vd [11]: 2.6 L/kg; clearance [12]: 40 mL/min/kg; bioavailability [7]: 41%; bioavailability [13]: 35%; half-life [14]: 84 min; ED50 (Cavia porcellus [15]): ~0.01 µg/kg
31 | 162 | 100 | CN(C)[C@H]1C[C@H](c2c[nH]c3ccc(CC4COC(=O)N4)cc32)C1 (stereo in doubt; 35) [listing 2 of 2 here] | – | – | –
32 | 6310 | 2450 | CN(C)[C@H]1C[C@H](c2c[nH]c3ccc(CN4C(=O)CNC4=O)cc32)C1 | 9330 | – | –
33 | 204 | 195 | CN(C)[C@H]1C[C@H](c2c[nH]c3ccc(CCN4C(=O)c5ccccc5C4=O)cc32)C1 | 170 | – | –
34 | 1120 | 501 | CC1(C)NC(=O)N(CCc2ccc3[nH]cc([C@H]4C[C@H](N)C4)c3c2)C1=O | 2690 | – | –
